Assay results taken from ChEMBL document CHEMBL5653620, “Activating the Wnt/β-Catenin Pathway for the Treatment of Melanoma--Application of LY2090314, a Novel Selective Inhibitor of Glycogen Synthase Kinase-3” (PLoS One, 2015).
Active and inactive are the calls of the source. The calls are words filed in the database; no cut-off is given here.

Columns and labels:
[1] = biological target: Glycogen synthase kinase-3 (Homo sapiens) (UniProt P49840+P49841); experiment: Inhibition of GSK3 in human A-375 cells harbouring TCF/LEF luciferase reporter gene assessed as increase in wnt signaling incubated for 5 hrs by Bright-Glo luciferase assay; assay type: cell-based
Method in brief: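 A375 cells carried a lentiviral TCF/LEF-responsive luciferase reporter, selected with puromycin 1 μg/ml for 3 days. Cells were seeded at 10,000 per well and moved to 2% FBS medium. Agents were given at 0.5 nmol/L–1 μmol/L for 5 h, and luciferase was read with Bright-Glo substrate.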

[2] = system: SK-MEL-2; experiment: Antiproliferative activity against human SK-MEL-2 cells harboring NRAS Q61R mutation assessed as reduction in cell viability incubated for 72 hrs by CellTitre-Glo assay; assay type: functional, cell-based; conditions: SK-MEL-2, 72 h
Method in brief: (§1)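 Cells seeded at 2,000 per well and left to adhere overnight. After 24 h, medium was switched to growth medium with 2% FBS. Test agent was added at 0.5 nmol/L to 10 μmol/L for 72 h. Viability was read by CellTiter-Glo luminescence. IC50 came from nonlinear regression sigmoidal dose-response fits.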

[3] = Antiproliferative activity against human MEXF1341 cells harboring NRAS Q61 mutation assessed as reduction in cell viability incubated for 72 hrs by CellTitre-Glo assay; assay type: functional, cell-based; conditions: MEXF1341, 72 h; method in brief: as §1
[4] = system: M14; experiment: Antiproliferative activity against human M14 cells harboring BRAF V600E mutation assessed as reduction in cell viability incubated for 72 hrs by CellTitre-Glo assay; assay type: functional, cell-based; conditions: M14, 72 h; method in brief: as §1
[5] = Antiproliferative activity against human MEL1102 cells harboring NRAS Q61K mutation assessed as reduction in cell viability incubated for 72 hrs by CellTitre-Glo assay; assay type: functional, cell-based; conditions: MEL1102, 72 h; method in brief: as §1
[6] = system: A-375; experiment: Antiproliferative activity against human A-375 cells harboring BRAF V600E mutation assessed as reduction in cell viability incubated for 72 hrs by CellTitre-Glo assay; assay type: functional, cell-based; conditions: A-375, 72 h; method in brief: as §1
[7] = system: SK-MEL-28; experiment: Antiproliferative activity against human SK-MEL-28 cells harboring BRAF V600E mutation assessed as reduction in cell viability incubated for 72 hrs by CellTitre-Glo assay; assay type: functional, cell-based; conditions: SK-MEL-28, 72 h; method in brief: as §1
[8] = system: A2058; experiment: Antiproliferative activity against human A2058 cells harboring BRAF V600E/PTEN null mutation assessed as reduction in cell viability incubated for 72 hrs by CellTitre-Glo assay; assay type: functional, cell-based; conditions: A2058, 72 h; method in brief: as §1
[9] = system: CHL-1; experiment: Antiproliferative activity against human CHL-1 cells assessed as reduction in cell viability incubated for 72 hrs by CellTitre-Glo assay; assay type: functional, cell-based; conditions: CHL-1, 72 h; method in brief: as §1
[10] = Antiproliferative activity against human MEXF1792 cells harboring NRAS G13D mutation assessed as reduction in cell viability incubated for 72 hrs by CellTitre-Glo assay; assay type: functional, cell-based; conditions: MEXF1792, 72 h; method in brief: as §1
[11] = Antiproliferative activity against human MEXF276 cells harboring BRAF V600E mutation assessed as reduction in cell viability incubated for 72 hrs by CellTitre-Glo assay; assay type: functional, cell-based; conditions: MEXF276, 72 h; method in brief: as §1
[12] = Antiproliferative activity against human MEXF462 cells harboring BRAF V600E mutation assessed as reduction in cell viability incubated for 72 hrs by CellTitre-Glo assay; assay type: functional, cell-based; conditions: MEXF462, 72 h; method in brief: as §1
[13] = system: A-375; experiment: Antiproliferative activity against human A-375 cells transfected with beta-catenin shRNA assessed as reduction in cell viability incubated for 72 hrs by CellTitre-Glo assay; assay type: functional, cell-based
Method in brief: (§2)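 A375 or M14 cells were transduced with lentiviral shRNA particles (target or control) at MOI 2 with polybrene 8 μg/ml. Puromycin selection at 2 μg/ml began 48 h later, and knockdown was checked by immunoblot. Cells were seeded at 2,000 per well in 2% FBS medium, exposed to agents for 72 h, and read by CellTiter-Glo.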

[14] = system: M14; experiment: Antiproliferative activity against human M14 cells transfected with Axin1 shRNA assessed as reduction in cell viability incubated for 72 hrs by CellTitre-Glo assay; assay type: functional, cell-based; method in brief: as §2
[15] = system: M14; experiment: Antiproliferative activity against human M14 cells transfected with beta-catenin shRNA assessed as reduction in cell viability incubated for 72 hrs by CellTitre-Glo assay; assay type: functional, cell-based; method in brief: as §2
[16] = system: A-375; experiment: Antiproliferative activity against human vemurafenib-resistant A-375 cells harboring BRAF V600E mutation assessed as reduction in cell viability incubated for 72 hrs by CellTitre-Glo assay; assay type: functional, cell-based; conditions: A-375, 72 h
Method in brief: (§3)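 Resistant A375 or M14 lines were derived by growth in vemurafenib over 3 months. Cells were seeded at 2,000 per well and allowed to adhere overnight, then moved to 2% FBS growth medium. Agents were added at 0.5 nmol/L–10 μmol/L for 72 h. Viability was read by CellTiter-Glo, and IC50 was taken from sigmoidal nonlinear regression.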

[17] = system: M14; experiment: Antiproliferative activity against human vemurafenib-resistant M14 cells harboring BRAF V600E mutation assessed as reduction in cell viability incubated for 72 hrs by CellTitre-Glo assay; assay type: functional, cell-based; conditions: M14, 72 h; method in brief: as §3
[18] = system: A-375; experiment: Antiproliferative activity against human A-375 cells transfected with Axin1 shRNA assessed as reduction in cell viability incubated for 72 hrs by CellTitre-Glo assay; assay type: functional, cell-based; method in brief: as §2

Chain of Glycogen synthase kinase-3 (Homo sapiens) (P49840 whole entry, looked up): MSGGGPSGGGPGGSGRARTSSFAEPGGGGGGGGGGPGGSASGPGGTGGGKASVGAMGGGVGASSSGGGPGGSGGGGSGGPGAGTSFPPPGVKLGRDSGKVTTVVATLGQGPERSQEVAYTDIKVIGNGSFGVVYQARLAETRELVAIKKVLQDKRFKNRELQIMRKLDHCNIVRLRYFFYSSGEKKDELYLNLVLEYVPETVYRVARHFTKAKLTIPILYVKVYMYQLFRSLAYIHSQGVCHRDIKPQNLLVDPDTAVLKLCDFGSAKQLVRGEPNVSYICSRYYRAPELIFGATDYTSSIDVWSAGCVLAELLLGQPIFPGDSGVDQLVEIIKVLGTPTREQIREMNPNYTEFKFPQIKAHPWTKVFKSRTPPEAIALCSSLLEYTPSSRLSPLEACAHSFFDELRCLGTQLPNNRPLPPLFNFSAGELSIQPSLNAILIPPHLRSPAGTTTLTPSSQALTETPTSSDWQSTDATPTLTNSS
Chain of Glycogen synthase kinase-3 (Homo sapiens) (P49841 whole entry, looked up): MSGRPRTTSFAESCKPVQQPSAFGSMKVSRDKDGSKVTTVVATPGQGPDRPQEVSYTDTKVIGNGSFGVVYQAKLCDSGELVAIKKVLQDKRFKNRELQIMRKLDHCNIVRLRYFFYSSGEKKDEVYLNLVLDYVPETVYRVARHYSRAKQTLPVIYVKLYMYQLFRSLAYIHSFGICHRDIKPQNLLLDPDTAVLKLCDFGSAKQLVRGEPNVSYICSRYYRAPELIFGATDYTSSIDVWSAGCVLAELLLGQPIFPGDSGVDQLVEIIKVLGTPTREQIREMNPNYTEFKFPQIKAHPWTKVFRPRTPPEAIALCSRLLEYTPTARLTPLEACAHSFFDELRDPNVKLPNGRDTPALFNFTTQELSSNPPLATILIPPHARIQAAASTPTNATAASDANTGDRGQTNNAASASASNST

IC50 [16] | SMILES | inhibition [1] | IC50 [2] | IC50 [3] | IC50 [4] | IC50 [5] | IC50 [6] | IC50 [7] | IC50 [8] | IC50 [9] | IC50 [10] | IC50 [11] | IC50 [12] | Activity [13] | Activity [14] | Activity [15] | IC50 [17] | Activity [18]
 | Nc1nc2ccc(OC(F)(F)F)cc2s1 | Active |  |  |  |  |  |  |  |  |  |  |  |  |  |  |  | 
 | CC(=O)O/N=C1/C(=C2/C(=O)Nc3cc(Br)ccc32)Nc2ccccc21 [6-BROMOINDIRUBIN-3'-ACETOXIME] | Active | 942 nM | 1150 nM | 646 nM | 750 nM | 914 nM | > 5000 nM | 361 nM | 1460 nM | 4940 nM | 954 nM | 605 nM |  |  |  |  | 
5480 nM | CCCS(=O)(=O)Nc1ccc(F)c(C(=O)c2c[nH]c3ncc(-c4ccc(Cl)cc4)cc23)c1F [VEMURAFENIB] |  | > 10000 nM |  | 88 nM | 1260 nM | 102 nM |  |  | > 10000 nM |  |  |  | Active | Active | Active | 3860 nM | Active
